In brackets after ≈: the same amount, converted by molar mass. Blank lines part the entries; values can stand above or below the molecule they belong to.
Legend:
THP-1 [1] = assay: Inhibition of LPS-stimulated TNFalpha production in human THP1 cells; format: functional, cell-based
[2] = Bioavailability in Sprague-Dawley rat; format: ADME, organism-based; settings: in vivo
[3] = Solubility in Sprague-Dawley rat; format: ADME, organism-based
[4] = Half life in Sprague-Dawley rat; format: ADME, organism-based; settings: in vivo
[5] = Metabolism measured as percent loss of compound in Sprague-Dawley rat hepatocytes after 4 hrs; format: ADME, cell-based, Hepatocyte; settings: read-out: Activity
Method in brief: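 Compound incubated with plated Sprague–Dawley rat hepatocytes for 4 h. Metabolism expressed as percent loss of parent compound.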

THP-1 [6] = assay: Inhibition of LPS-stimulated TNFalpha production in human THP1 cells at 10 uM; format: functional
Rattus norvegicus = assay: Reduction in severity of cartilage damage in Sprague-Dawley rat at 25 mg/kg; format: functional; design: scale not given: the % may be the effect or the level left
Method in brief: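 Osteoarthritis was induced in male Sprague–Dawley rats (200–225 g) under anesthesia by injecting 20 µL of 10 mg/mL monosodium iodoacetate into the patellar ligament region of the left knee, flexed 90°. Groups of 15 were dosed BID (about every 12 h) for 7 days with 25 mg/kg compound or vehicle (2.5 mL/kg). On day 22 the left joint was fixed in 10% formalin for 24–48 h and the tibial cartilage surface imaged. Damage severity was compared with vehicle (P < 0.05).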

[7] = Bioavailability in po dosed Sprague-Dawley rat; format: ADME, organism-based; settings: in vivo

Compound: CCNC(=O)N(c1ccc(OC)cc1)c1ccnc(N[C@@H](C)COC)n1
IC50 (THP-1 [1]): 0.819 µM

Compound: CC(C)Nc1nccc(N(C(=O)NCC2CCN(C(=O)OC(C)(C)C)CC2)c2ccc(F)cc2)n1
IC50 (THP-1 [1]): 1.16 µM

Compound: CC(C)Nc1nccc(N(C(=O)NCCN2CCN(C(=O)OC(C)(C)C)CC2)c2ccc(F)cc2)n1
IC50 (THP-1 [1]): 0.277 µM

Compound: CCCCNC(=O)N(c1ccc(OC)cc1)c1ccnc(N[C@@H](C)COC)n1
IC50 (THP-1 [1]): 0.324 µM

Compound: CCNC(=O)N(c1ccc(OC)cc1)c1ccnc(NC(C)C)n1
IC50 (THP-1 [1]): 0.08 µM

Compound: COC[C@H](C)Nc1nccc(N(C(=O)NCc2ccccc2Cl)c2ccc(F)cc2)n1
IC50 (THP-1 [1]): 0.236 µM

Compound: CNc1nccc(N(C(=O)NCc2ccccc2Cl)c2ccc(OC)cc2)n1
inhibition at 10 µM (THP-1 [6]): 3%

Compound: O=C(NCc1ccccc1Cl)N(c1ccc(F)cc1)c1ccnc(Nc2c(F)cccc2F)n1
inhibition at 10 µM (THP-1 [6]): 25%

Compound: CCNC(=O)N(c1ccc(F)cc1)c1ccnc(NC2CCOCC2)n1
bioavailability [2]: 13.2% | solubility [3]: 25 µg/mL (≈ 69.6 µM) | half-life [4]: 0.46 h | IC50 (THP-1 [1]): 0.086 µM | metabolised at 4 h [5]: 16% | Activity (Rattus norvegicus): 16%

Compound: CC(C)Nc1nccc(N(C(=O)NCCN2CCNCC2)c2ccc(F)cc2)n1
IC50 (THP-1 [1]): 0.119 µM

Compound: CCNC(=O)N(c1ccc(OCC)cc1)c1ccnc(N[C@@H](C)COC)n1
IC50 (THP-1 [1]): 0.276 µM

Compound: COC[C@H](C)Nc1nccc(N(C(=O)NCc2ccccc2Cl)c2ccc(OC)cc2)n1
IC50 (THP-1 [1]): 0.148 µM

Compound: CN(C)c1nccc(N(C(=O)NCc2ccccc2Cl)c2ccc(F)cc2)n1
inhibition at 10 µM (THP-1 [6]): 35%

Compound: COC[C@H](C)Nc1nccc(N(C(=O)NC2CCCCC2)c2ccc(OC)cc2)n1
IC50 (THP-1 [1]): 0.467 µM

Compound: COC[C@H](C)Nc1nccc(N(C(=O)NCc2ccc(Cl)c(Cl)c2)c2ccc(OC)cc2)n1
IC50 (THP-1 [1]): 2.07 µM

Compound: COC[C@H](C)Nc1nccc(N(C(=O)NCc2ccc(Cl)cc2Cl)c2ccc(OC)cc2)n1
IC50 (THP-1 [1]): 0.611 µM

Further molecules by falling IC50 (THP-1 [1]), results first:

IC50 (THP-1 [1]): 0.074 µM
Compound: CC(C)NC(=O)N(c1ccc(F)cc1)c1ccnc(NC(C)C)n1

IC50 (THP-1 [1]): 0.056 µM
Compound: CCOc1ccc(N(C(=O)NCc2ccccc2Cl)c2ccnc(N[C@@H](C)COC)n2)cc1

IC50 (THP-1 [1]): 0.037 µM
Compound: COc1ccc(N(C(=O)NCc2ccccc2C)c2ccnc(N[C@@H](C)C(C)(C)O)n2)cc1

IC50 (THP-1 [1]): 0.03 µM
Compound: CC(C)Nc1nccc(N(C(=O)NCc2ccccn2)c2ccc(F)cc2)n1

solubility [3]: 240 µg/mL (≈ 643 µM) | bioavailability [7]: 15% | IC50 (THP-1 [1]): 0.028 µM | metabolised at 4 h [5]: 32%
Compound: CCNC(=O)N(c1ccc(OC)cc1)c1ccnc(N[C@@H](C)C(C)(C)O)n1
Activity (Rattus norvegicus): 24%

IC50 (THP-1 [1]): 0.016 µM
Compound: COc1ccc(N(C(=O)NCc2ccccc2Cl)c2ccnc(NC(C)C)n2)cc1

IC50 (THP-1 [1]): 0.016 µM
Compound: CC(C)Nc1nccc(N(C(=O)NCC2CCNCC2)c2ccc(F)cc2)n1

IC50 (THP-1 [1]): 0.016 µM
Compound: O=C(NCc1ccccc1Cl)N(c1ccc(F)cc1)c1ccnc(NC2CCOCC2)n1

IC50 (THP-1 [1]): 0.015 µM
Compound: COc1ccc(N(C(=O)NCc2ccccc2OC)c2ccnc(N[C@@H](C)C(C)(C)O)n2)cc1

IC50 (THP-1 [1]): 0.014 µM
Compound: C[C@H](Nc1nccc(N(C(=O)NCc2ccccc2Cl)c2ccc(F)cc2)n1)C(C)(C)O

bioavailability [2]: 1.9% | solubility [3]: < 10 µg/mL | half-life [4]: 1.9 h | IC50 (THP-1 [1]): 0.009 µM | metabolised at 4 h [5]: 32%
Compound: COc1ccc(N(C(=O)NCc2ccccc2Cl)c2ccnc(N[C@@H](C)C(C)(C)O)n2)cc1

IC50 (THP-1 [1]): 0.004 µM
Compound: CC(C)Nc1nccc(N(C(=O)NCc2ccncc2)c2ccc(F)cc2)n1

Reference: ChEMBL document CHEMBL1138890, “Development of N-2,4-pyrimidine-N-phenyl-N'-alkyl ureas as orally active inhibitors of tumor necrosis factor alpha (TNF-alpha) synthesis. Part 2” (Bioorg Med Chem Lett, 2006)
